Measured values: ChEMBL document CHEMBL1130231, “Betidamino acid scan of the GnRH antagonist acyline” (J Med Chem, 1997)

Target: T1, Gonadotropin-releasing hormone receptor (Rattus norvegicus, UniProt P30969)
T1 sequence (P30969 whole entry): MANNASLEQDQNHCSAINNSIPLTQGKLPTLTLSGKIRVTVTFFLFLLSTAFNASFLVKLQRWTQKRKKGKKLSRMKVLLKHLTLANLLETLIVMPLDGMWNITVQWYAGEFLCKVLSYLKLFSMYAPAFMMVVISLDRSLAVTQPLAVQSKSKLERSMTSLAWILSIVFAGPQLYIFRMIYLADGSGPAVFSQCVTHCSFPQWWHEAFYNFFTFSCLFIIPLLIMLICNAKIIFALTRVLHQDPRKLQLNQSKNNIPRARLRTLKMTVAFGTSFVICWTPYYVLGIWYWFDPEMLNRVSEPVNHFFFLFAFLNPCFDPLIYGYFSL
Experiment: Inhibition of binding of radiolabeled histrelin to Gonadotropin-releasing hormone receptor (GnRHr) in rat pituitary gland membranes
Format: cell membranes, Membrane
Procedure, shortened: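 Rat anterior pituitary membranes (male and female glands equal numbers), homogenized in 0.32 M sucrose/aprotinin, 4000g pellet, diluted 15-fold in 10 mM Hepes, 0.2% BSA, pH 7.6. Filtration onto PEI-treated glass filters, scintillation counting. IC50 in nM, duplicate, n = 1.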

Row | IC50 [nM] | SMILES
1 | 5.3 | CC(=O)Nc1ccc(C[C@H](NC(=O)[C@H](CO)NC(=O)[C@@H](Cc2cccnc2)NC(=O)[C@@H](Cc2ccc(Cl)cc2)NC(=O)[C@@H](Cc2ccc3ccccc3c2)NC(C)=O)C(=O)N[C@H](C(=O)N[C@@H](CC(C)C)C(=O)N[C@@H](CCCCNC(C)C)C(=O)N2CCC[C@H]2C(=O)N[C@H](C)C(N)=O)N(C)C(=O)c2ccc(NC(C)=O)cc2)cc1 (mixture of isomers)
2 | 0.9 | CC(=O)Nc1ccc(C[C@H](NC(=O)[C@H](NC(=O)[C@@H](Cc2cccnc2)NC(=O)[C@@H](Cc2ccc(Cl)cc2)NC(=O)[C@@H](Cc2ccc3ccccc3c2)NC(C)=O)N(C)C=O)C(=O)N[C@H](Cc2ccc(NC(C)=O)cc2)C(=O)N[C@@H](CC(C)C)C(=O)N[C@@H](CCCCNC(C)C)C(=O)N2CCC[C@H]2C(=O)N[C@H](C)C(N)=O)cc1 (single isomer, unassigned)
3 | 0.23 | CC(=O)Nc1ccc(C[C@H](NC(=O)[C@H](CO)NC(=O)[C@H](Cc2cccnc2)NC(=O)[C@@H](Cc2ccc(Cl)cc2)NC(=O)[C@@H](Cc2ccc3ccccc3c2)NC(C)=O)C(=O)N[C@H](Cc2ccc(NC(C)=O)cc2)C(=O)N[C@@H](CC(C)C)C(=O)N[C@@H](CCCCNC(C)C)C(=O)N2CCC[C@H]2C(=O)N[C@H](C)C(N)=O)cc1
4 | 0.3 | CC(=O)Nc1ccc(C[C@H](NC(=O)[C@H](CO)NC(=O)[C@@H](Cc2cccnc2)NC(=O)[C@@H](Cc2ccc(Cl)cc2)NC(=O)[C@@H](NC(C)=O)N(C)C(=O)c2ccc3ccccc3c2)C(=O)N[C@H](Cc2ccc(NC(C)=O)cc2)C(=O)N[C@@H](CC(C)C)C(=O)N[C@@H](CCCCNC(C)C)C(=O)N2CCC[C@H]2C(=O)N[C@H](C)C(N)=O)cc1 (single isomer, unassigned)
5 | 9.2 | CC(=O)Nc1ccc(C[C@H](NC(=O)[C@H](CO)NC(=O)[C@@H](Cc2cccnc2)NC(=O)[C@@H](Cc2ccc(Cl)cc2)NC(=O)[C@H](NC(C)=O)N(C)C(=O)c2ccc3ccccc3c2)C(=O)N[C@H](Cc2ccc(NC(C)=O)cc2)C(=O)N[C@@H](CC(C)C)C(=O)N[C@@H](CCCCNC(C)C)C(=O)N2CCC[C@H]2C(=O)N[C@H](C)C(N)=O)cc1
6 | 0.74 | CC(=O)Nc1ccc(C[C@H](NC(=O)[C@H](CO)NC(=O)[C@@H](Cc2cccnc2)NC(=O)[C@@H](Cc2ccc(Cl)cc2)NC(=O)[C@@H](Cc2ccc3ccccc3c2)NC(C)=O)C(=O)N[C@H](Cc2ccc(NC(C)=O)cc2)C(=O)N[C@@H](CC(C)C)C(=O)NC(NC(=O)CNC(=N)N)C(=O)N2CCC[C@H]2C(=O)N[C@H](C)C(N)=O)cc1 (stereo partly drawn)
7 | 0.62 | CC(=O)Nc1ccc(C[C@H](NC(=O)[C@H](CO)NC(=O)[C@@H](Cc2cccnc2)NC(=O)[C@@H](Cc2ccc(Cl)cc2)NC(=O)[C@@H](Cc2ccc3ccccc3c2)NC(C)=O)C(=O)N[C@H](Cc2ccc(NC(C)=O)cc2)C(=O)N[C@@H](CC(C)C)C(=O)N[C@@H](CCCCNC(C)C)C(=O)N2CCC[C@H]2C(=O)N[C@@H](NC=O)C(N)=O)cc1 (single isomer, unassigned)
8 | 0.67 | CC(=O)Nc1ccc(C[C@H](NC(=O)[C@H](CO)NC(=O)[C@@H](Cc2cccnc2)NC(=O)[C@@H](Cc2ccc(Cl)cc2)NC(=O)[C@@H](Cc2ccc3ccccc3c2)NC(C)=O)C(=O)N[C@H](Cc2ccc(NC(C)=O)cc2)C(=O)N[C@@H](CC(C)C)C(=O)N[C@@H](CCCCNC(C)C)C(=O)N2CCC[C@H]2C(=O)N[C@H](C(N)=O)N(C)C=O)cc1
9 | 1.7 | CC(=O)Nc1ccc(C[C@H](NC(=O)[C@H](CO)NC(=O)[C@@H](Cc2cccnc2)NC(=O)[C@@H](Cc2ccc(Cl)cc2)NC(=O)[C@@H](Cc2ccc3ccccc3c2)NC(C)=O)C(=O)N[C@H](Cc2ccc(NC(C)=O)cc2)C(=O)N[C@H](C(=O)N[C@@H](CCCCNC(C)C)C(=O)N2CCC[C@H]2C(=O)N[C@H](C)C(N)=O)N(C)C(C)=O)cc1
10 | 0.3 | CC(=O)Nc1ccc(C[C@H](NC(=O)[C@H](CO)NC(=O)[C@@H](Cc2cccnc2)NC(=O)[C@@H](Cc2ccc(Cl)cc2)NC(=O)[C@@H](Cc2ccc3ccccc3c2)NC(C)=O)C(=O)N[C@H](Cc2ccc(NC(C)=O)cc2)C(=O)N[C@@H](CC(C)C)C(=O)N[C@@H](CCCCNC(C)C)C(=O)N2CCC[C@H]2C(=O)N[C@H](C)C(N)=O)cc1
11 | 5.5 | CC(=O)Nc1ccc(C[C@H](NC(=O)[C@@H](NC(=O)[C@@H](Cc2cccnc2)NC(=O)[C@@H](Cc2ccc(Cl)cc2)NC(=O)[C@@H](Cc2ccc3ccccc3c2)NC(C)=O)N(C)C=O)C(=O)N[C@H](Cc2ccc(NC(C)=O)cc2)C(=O)N[C@@H](CC(C)C)C(=O)N[C@@H](CCCCNC(C)C)C(=O)N2CCC[C@H]2C(=O)N[C@H](C)C(N)=O)cc1 (single isomer, unassigned)
12 | 0.64 | CC(=O)Nc1ccc(C[C@H](NC(=O)[C@H](CO)NC(=O)[C@@H](Cc2cccnc2)NC(=O)[C@@H](Cc2ccc(Cl)cc2)NC(=O)[C@H](Cc2ccc3ccccc3c2)NC(C)=O)C(=O)N[C@H](Cc2ccc(NC(C)=O)cc2)C(=O)N[C@@H](CC(C)C)C(=O)N[C@@H](CCCCNC(C)C)C(=O)N2CCC[C@H]2C(=O)N[C@H](C)C(N)=O)cc1
13 | 0.76 | CC(=O)Nc1ccc(C[C@H](NC(=O)[C@H](CO)NC(=O)[C@H](NC(=O)c2cccnc2)NC(=O)[C@@H](Cc2ccc(Cl)cc2)NC(=O)[C@@H](Cc2ccc3ccccc3c2)NC(C)=O)C(=O)N[C@H](Cc2ccc(NC(C)=O)cc2)C(=O)N[C@@H](CC(C)C)C(=O)N[C@@H](CCCCNC(C)C)C(=O)N2CCC[C@H]2C(=O)N[C@H](C)C(N)=O)cc1
14 | 0.48 | CC(=O)Nc1ccc(C[C@H](NC(=O)[C@H](CO)NC(=O)[C@@H](Cc2cccnc2)NC(=O)[C@@H](Cc2ccc(Cl)cc2)NC(=O)[C@@H](Cc2ccc3ccccc3c2)NC(C)=O)C(=O)N[C@H](Cc2ccc(NC(C)=O)cc2)C(=O)N[C@@H](CC(C)C)C(=O)N[C@@H](CCCCNC(C)C)C(=O)N2CCC[C@H]2C(=O)N[C@H](N)C(N)=O)cc1
15 | 1.9 | CC(=O)Nc1ccc(C[C@H](NC(=O)[C@H](CO)NC(=O)[C@@H](Cc2cccnc2)NC(=O)[C@@H](Cc2ccc(Cl)cc2)NC(=O)[C@@H](Cc2ccc3ccccc3c2)NC(C)=O)C(=O)N[C@@H](C(=O)N[C@@H](CC(C)C)C(=O)N[C@@H](CCCCNC(C)C)C(=O)N2CCC[C@H]2C(=O)N[C@H](C)C(N)=O)N(C)C(=O)c2ccc(NC(C)=O)cc2)cc1 (mixture of isomers)
16 | 0.53 | CC(=O)Nc1ccc(C[C@H](NC(=O)[C@H](CO)NC(=O)[C@@H](Cc2cccnc2)NC(=O)[C@@H](Cc2ccc(Cl)cc2)NC(=O)[C@@H](Cc2ccc3ccccc3c2)NC(C)=O)C(=O)N[C@H](Cc2ccc(NC(C)=O)cc2)C(=O)N[C@H](C(=O)N[C@@H](CCCCNC(C)C)C(=O)N2CCC[C@H]2C(=O)N[C@H](C)C(N)=O)N(C)C(=O)C(C)C)cc1
17 | 0.88 | CC(=O)Nc1ccc(C[C@H](NC(=O)[C@H](CO)NC(=O)[C@@H](Cc2cccnc2)NC(=O)[C@@H](Cc2ccc(Cl)cc2)NC(=O)[C@H](NC(C)=O)NC(=O)c2ccc3ccccc3c2)C(=O)N[C@H](Cc2ccc(NC(C)=O)cc2)C(=O)N[C@@H](CC(C)C)C(=O)N[C@@H](CCCCNC(C)C)C(=O)N2CCC[C@H]2C(=O)N[C@H](C)C(N)=O)cc1
18 | 2000 | CC(=O)Nc1ccc(C[C@H](NC(=O)[C@H](CO)NC(=O)[C@@H](Cc2cccnc2)NC(=O)[C@@H](NC(=O)c2cnccn2)NC(=O)[C@@H](Cc2ccc3ccccc3c2)NC(C)=O)C(=O)N[C@H](Cc2ccc(NC(C)=O)cc2)C(=O)N[C@@H](CC(C)C)C(=O)N[C@@H](CCCCNC(C)C)C(=O)N2CCC[C@H]2C(=O)N[C@H](C)C(N)=O)cc1
19 | 2 | CC(=O)Nc1ccc(C[C@H](NC(=O)[C@H](CO)NC(=O)[C@@H](Cc2cccnc2)NC(=O)[C@@H](Cc2ccc(Cl)cc2)NC(=O)[C@@H](Cc2ccc3ccccc3c2)NC(C)=O)C(=O)N[C@H](Cc2ccc(NC(C)=O)cc2)C(=O)N[C@@H](CNC(=O)C(C)C)C(=O)N[C@@H](CCCCNC(C)C)C(=O)N2CCC[C@H]2C(=O)N[C@H](C)C(N)=O)cc1
20 | 36 | CC(=O)Nc1ccc(C[C@H](NC(=O)[C@H](CO)NC(=O)[C@@H](NC(=O)[C@@H](Cc2ccc(Cl)cc2)NC(=O)[C@@H](Cc2ccc3ccccc3c2)NC(C)=O)N(C)C(=O)c2cccnc2)C(=O)N[C@H](Cc2ccc(NC(C)=O)cc2)C(=O)N[C@@H](CC(C)C)C(=O)N[C@@H](CCCCNC(C)C)C(=O)N2CCC[C@H]2C(=O)N[C@H](C)C(N)=O)cc1 (single isomer, unassigned)
21 | 0.056 | CC(=O)Nc1ccc(C[C@H](NC(=O)[C@@H](NC(=O)CO)NC(=O)[C@@H](Cc2cccnc2)NC(=O)[C@@H](Cc2ccc(Cl)cc2)NC(=O)[C@@H](Cc2ccc3ccccc3c2)NC(C)=O)C(=O)N[C@H](Cc2ccc(NC(C)=O)cc2)C(=O)N[C@@H](CC(C)C)C(=O)N[C@@H](CCCCNC(C)C)C(=O)N2CCC[C@H]2C(=O)N[C@H](C)C(N)=O)cc1 (single isomer, unassigned)
22 | 2.4 | CC(=O)Nc1ccc(C[C@H](NC(=O)[C@H](CO)NC(=O)[C@@H](Cc2cccnc2)NC(=O)[C@@H](Cc2ccc(Cl)cc2)NC(=O)[C@@H](Cc2ccc3ccccc3c2)NC(C)=O)C(=O)N[C@H](Cc2ccc(NC(C)=O)cc2)C(=O)N[C@@H](CC(C)C)C(=O)N[C@@H](C(=O)N2CCC[C@H]2C(=O)N[C@H](C)C(N)=O)N(C)C(=O)CCNC(C)C)cc1 (single isomer, unassigned)
23 | 0.63 | CC(=O)Nc1ccc(C[C@H](NC(=O)[C@H](CO)NC(=O)[C@@H](NC(=O)c2cccnc2)NC(=O)[C@@H](Cc2ccc(Cl)cc2)NC(=O)[C@@H](Cc2ccc3ccccc3c2)NC(C)=O)C(=O)N[C@H](Cc2ccc(NC(C)=O)cc2)C(=O)N[C@@H](CC(C)C)C(=O)N[C@@H](CCCCNC(C)C)C(=O)N2CCC[C@H]2C(=O)N[C@H](C)C(N)=O)cc1
